Results reported in ChEMBL document CHEMBL1146195, “Use of novel boronic acid transition state inhibitors to probe substrate affinity in SHV-type extended-spectrum beta-lactamases” (Antimicrob Agents Chemother, 2007).
Substitutions are numbered along the chain they refer to.

Legend:
[1] = Binding affinity at Beta-lactamase SHV2 G238S expressed in Escherichia coli DH10B cells
Summary of the method: (§1)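 Enzyme cloned in pBCSK(−), expressed in E. coli DH10B, purified, then further purified by size-exclusion HPLC; purity checked by SDS-PAGE. Ki found by competing increasing inhibitor concentrations against nitrocefin at 4–6 × Km in continuous spectrophotometric assays at room temperature. Percent inhibition was fitted to an equation using the nitrocefin Km.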

[2] = target: T1, SHV-5 extended spectrum beta-lactamase (Escherichia coli, UniProt Q6REX6); test: Binding affinity at Beta-lactamase SHV5 expressed in Escherichia coli DH10B cells
T1 sequence (Q6REX6 whole entry): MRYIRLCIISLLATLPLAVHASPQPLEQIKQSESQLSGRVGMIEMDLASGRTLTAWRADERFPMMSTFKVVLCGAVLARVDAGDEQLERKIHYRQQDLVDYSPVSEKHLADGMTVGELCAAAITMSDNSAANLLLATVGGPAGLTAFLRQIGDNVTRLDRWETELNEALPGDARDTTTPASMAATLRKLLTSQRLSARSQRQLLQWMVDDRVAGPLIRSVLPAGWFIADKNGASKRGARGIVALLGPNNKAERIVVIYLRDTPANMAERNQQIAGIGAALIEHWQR
Summary of the method: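 Purified SHV-5 enzyme, expressed in E. coli DH10B from pBCSK(−); purity checked by SDS-PAGE. Ki from continuous spectrophotometric competition assays at room temperature: increasing inhibitor concentrations against nitrocefin at 4 to 6 times its Km. Percent inhibition fitted using the nitrocefin Km. Inhibition mode from full progress curves at varied nitrocefin, without inhibitor and at two inhibitor concentrations.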

Beta-lactamase SHV-1 = target: T2, Beta-lactamase SHV-1 (Escherichia coli, UniProt P0AD63); test: Binding affinity at Beta-lactamase SHV1 expressed in Escherichia coli DH10B cells
T2 sequence (P0AD63 whole entry): T1 sequence (Q6REX6 whole entry) with Q31L, N231T, S234G, K235E, N265S
Summary of the method: as §1, with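 “SHV-1” for “Enzyme”, “DH10B and purified;” for “DH10B, purified, then further purified by size-exclusion HPLC;”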

[3] = Binding affinity at Beta-lactamase D104K G238S expressed in Escherichia coli DH10B cells; summary of the method: as §1
[4] = Binding affinity at Beta-lactamase D104K expressed in Escherichia coli DH10B cells; summary of the method: as §1

| SMILES | Ki [1] [µM] | Ki [2] [µM] | Ki (Beta-lactamase SHV-1) [µM] | Ki [3] [µM] | Ki [4] [µM] |
| --- | --- | --- | --- | --- | --- |
| CC(C)(O/N=C(\C(=O)NCB(O)O)c1csc(N)n1)C(=O)O [CEFTAZIDIME BATSI] | 6.8 | 4.5 | 2.2 | 4.5 | 0.7 |
| CO/N=C(\C(=O)NCB(O)O)c1csc(N)n1 [CEFOTAXIME BATSI] | 3.4 | 5 | 8.9 | 1.1 | 5 |
| CC(=O)NCB(O)O [ACETAMIDOMETHYLBORONIC ACID] | 330 | 360 | 300 | 300 | 190 |
